Experimental data taken from ChEMBL document CHEMBL5649170, “Sustained microglial depletion with CSF1R inhibitor impairs parenchymal plaque development in an Alzheimer's disease model” (Nat Commun, 2019).
The source made the active and inactive calls. The rule behind the calls is not given here.

What was measured:
[1] = Drug concentration in wildtype mouse plasma at 600 ppm administered as rodent chow starting from 1.5 months and measured after 5 months; format: ADME, cell-free; details: route po, time 3.5 months
Outline: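 WT or 5xFAD mice were fed PLX3397 in AIN-76A chow at 600 ppm or 75 ppm from 1.5 to 5 months of age. Terminal brain and plasma drug concentrations were determined at study end.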

[2] = target: Fibroblast growth factor receptor 1 (Homo sapiens, UniProt P11362); assay: Inhibition of FGFR1 (unknown origin)
Mus musculus [3] = assay: Effect on circulating leukocytes in wildtype mouse assessed as percentage of CD45+/PI- cells expressing CD11b at 1200 ppm administered as rodent chow for 10 to 24 weeks (reference value: 6.22 to 25.7 %); format: functional; details: route po, time 10-24 weeks
Mus musculus [4] = assay: Prevention of Apc gene downregulation in 5XFAD mouse hippocampus at 1200 ppm administered as rodent chow starting from 1.5 months and measured after 7 months by Nanostring analysis; format: functional, tissue-based; details: route po, time 5.5 months
[5] = Volume of distribution at steady state in mouse at 1.92 mg/kg, iv administered as single dose; format: ADME, organism-based; details: in vivo, read-out: Vdss
[6] = Toxicity in wildtype mouse assessed as distance traveled at 1200 ppm administered as rodent chow for 10 to 24 weeks by Open field test (reference value: 13.381 to 26.996 meter); details: in vivo, po, time 10-24 weeks
Mus musculus [7] = assay: Antialzheimer activity in 5XFAD mouse assessed as number of entries to center zone at 1200 ppm administered as rodent chow for 10 to 24 weeks by Open field test (reference value: 22 to 55); format: functional; details: route po, time 10-24 weeks
[8] = AUC (0 to infinity) in male rat at 1.13 mg/kg, iv administered as single dose; format: ADME, organism-based; details: in vivo
Mus musculus [9] = assay: Antialzheimer activity in 5XFAD mouse assessed as amyloidbeta42 level in detergent insoluble cortex fraction measured per microgram protein at 1200 ppm administered as rodent chow starting from 1.5 months and measured after 4 months by ELISA (reference value: 184693 to 3485624 pg); format: functional; details: route po, time 2.5 months, 1825 h
Outline: (§1)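 PLX5622 at 1200 ppm in chow given to 5xFAD mice from 1.5 months to 4 or 7 months of age; cortex and thalamus homogenized in TPER (detergent-soluble), pellets re-homogenized in 70% formic acid and spun 100,000 g, 1 h, 4 °C (insoluble); protein by Bradford/Lowry; Aβ species measured by Meso Scale electrochemiluminescence immunoassay, normalized to protein; n = 7–8 per group at 7 months.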

[10] = target: Tyrosine-protein kinase Fer (Homo sapiens, UniProt P16591); assay: Inhibition of FER (unknown origin)
Tyrosine-protein kinase Fer, sequence (P16591 whole entry): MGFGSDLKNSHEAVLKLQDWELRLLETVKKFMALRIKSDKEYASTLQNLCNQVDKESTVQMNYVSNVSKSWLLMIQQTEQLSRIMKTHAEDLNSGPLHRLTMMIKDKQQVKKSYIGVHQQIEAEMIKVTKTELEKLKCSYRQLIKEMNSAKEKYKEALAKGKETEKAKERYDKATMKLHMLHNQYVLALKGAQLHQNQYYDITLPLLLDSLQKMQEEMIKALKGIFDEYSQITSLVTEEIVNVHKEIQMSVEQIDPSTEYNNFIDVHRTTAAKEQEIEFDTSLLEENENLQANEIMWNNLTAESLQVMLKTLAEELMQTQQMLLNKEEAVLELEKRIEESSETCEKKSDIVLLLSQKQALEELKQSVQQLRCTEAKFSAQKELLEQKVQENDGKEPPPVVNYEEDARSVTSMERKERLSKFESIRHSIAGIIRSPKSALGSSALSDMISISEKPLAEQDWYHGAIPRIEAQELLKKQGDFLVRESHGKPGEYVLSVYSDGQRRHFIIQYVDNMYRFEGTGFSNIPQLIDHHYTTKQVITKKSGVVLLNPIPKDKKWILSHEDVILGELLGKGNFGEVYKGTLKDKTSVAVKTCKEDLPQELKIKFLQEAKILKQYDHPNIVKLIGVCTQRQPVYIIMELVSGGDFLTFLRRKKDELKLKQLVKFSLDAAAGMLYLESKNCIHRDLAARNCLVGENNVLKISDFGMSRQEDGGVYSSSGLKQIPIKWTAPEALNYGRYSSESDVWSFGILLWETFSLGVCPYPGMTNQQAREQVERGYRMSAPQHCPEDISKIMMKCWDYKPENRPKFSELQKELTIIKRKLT

Mus musculus [11] = assay: Antialzheimer activity in 5XFAD mouse assessed as amyloidbeta40 level in detergent insoluble cortex fraction measured per microgram protein at 1200 ppm administered as rodent chow starting from 1.5 months and measured after 7 months by ELISA (reference value: 615.15 to 39796 pg); format: functional; details: route po, time 5.5 months, 4015 h; outline: as §1
[12] = Cmax in mouse at 45 mg/kg, po administered as single dose via gavage; format: ADME, organism-based; details: in vivo
Mus musculus [13] = assay: Antialzheimer activity in 5XFAD mouse assessed as number of triads at 1200 ppm administered as rodent chow for 10 to 24 weeks by Y-maze test (reference value: 3 to 9); format: functional; details: route po, time 10-24 weeks
Outline: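 Y-maze: the sequence of arm entries was scored live and video-recorded. Triads were counted as sequential entries into three different arms. Mice had received 1200 ppm PLX5622 or control chow from 1.5 months of age.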

Mus musculus [14] = assay: Antialzheimer activity in 5XFAD mouse assessed as time in platform zone at 1200 ppm administered as rodent chow for 10 to 24 weeks by Morris water maze test (reference value: 0 to 27 sec); format: functional; details: route po, time 10-24 weeks
Outline: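 Morris water maze: a circular pool was filled with opaque water (white paint added), and mice were given four trials per acquisition day. Twenty-four hours after the last acquisition day, the platform was removed for a 60 s probe trial. Mice had been on 1200 ppm PLX5622 or control chow for 10 or 24 weeks from 1.5 months of age.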

Mus musculus [15] = assay: Antialzheimer activity in 5XFAD mouse assessed as amyloidbeta40 level in detergent soluble thalamus fraction measured per microgram protein at 1200 ppm administered as rodent chow starting from 1.5 months and measured after 7 months by ELISA (reference value: 0 to 0.047 pg); format: functional; details: route po, time 5.5 months, 4015 h; outline: as §1
[16] = target: G protein-coupled receptor kinase 4 (Homo sapiens, UniProt P32298); assay: Inhibition of GRK4 (unknown origin)
G protein-coupled receptor kinase 4, sequence (P32298 whole entry): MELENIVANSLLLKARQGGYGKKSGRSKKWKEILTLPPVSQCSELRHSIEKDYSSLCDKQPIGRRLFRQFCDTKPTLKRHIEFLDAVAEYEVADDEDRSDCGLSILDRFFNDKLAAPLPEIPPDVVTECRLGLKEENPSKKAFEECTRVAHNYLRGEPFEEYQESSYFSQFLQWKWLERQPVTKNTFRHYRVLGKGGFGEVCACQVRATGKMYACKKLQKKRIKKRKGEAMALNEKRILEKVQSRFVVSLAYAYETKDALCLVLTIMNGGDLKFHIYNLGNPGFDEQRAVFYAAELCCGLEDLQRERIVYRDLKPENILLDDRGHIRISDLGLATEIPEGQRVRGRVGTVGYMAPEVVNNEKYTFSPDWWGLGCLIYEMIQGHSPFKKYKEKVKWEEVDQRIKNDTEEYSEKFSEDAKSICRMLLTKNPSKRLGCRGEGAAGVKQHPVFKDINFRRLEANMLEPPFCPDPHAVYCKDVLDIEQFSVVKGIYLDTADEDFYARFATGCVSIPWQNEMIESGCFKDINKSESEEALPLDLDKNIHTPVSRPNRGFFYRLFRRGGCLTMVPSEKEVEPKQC

[17] = target: Protein kinase C epsilon type (Homo sapiens, UniProt Q02156); assay: Inhibition of PRKCE (unknown origin)
Protein kinase C epsilon type, sequence (Q02156 whole entry): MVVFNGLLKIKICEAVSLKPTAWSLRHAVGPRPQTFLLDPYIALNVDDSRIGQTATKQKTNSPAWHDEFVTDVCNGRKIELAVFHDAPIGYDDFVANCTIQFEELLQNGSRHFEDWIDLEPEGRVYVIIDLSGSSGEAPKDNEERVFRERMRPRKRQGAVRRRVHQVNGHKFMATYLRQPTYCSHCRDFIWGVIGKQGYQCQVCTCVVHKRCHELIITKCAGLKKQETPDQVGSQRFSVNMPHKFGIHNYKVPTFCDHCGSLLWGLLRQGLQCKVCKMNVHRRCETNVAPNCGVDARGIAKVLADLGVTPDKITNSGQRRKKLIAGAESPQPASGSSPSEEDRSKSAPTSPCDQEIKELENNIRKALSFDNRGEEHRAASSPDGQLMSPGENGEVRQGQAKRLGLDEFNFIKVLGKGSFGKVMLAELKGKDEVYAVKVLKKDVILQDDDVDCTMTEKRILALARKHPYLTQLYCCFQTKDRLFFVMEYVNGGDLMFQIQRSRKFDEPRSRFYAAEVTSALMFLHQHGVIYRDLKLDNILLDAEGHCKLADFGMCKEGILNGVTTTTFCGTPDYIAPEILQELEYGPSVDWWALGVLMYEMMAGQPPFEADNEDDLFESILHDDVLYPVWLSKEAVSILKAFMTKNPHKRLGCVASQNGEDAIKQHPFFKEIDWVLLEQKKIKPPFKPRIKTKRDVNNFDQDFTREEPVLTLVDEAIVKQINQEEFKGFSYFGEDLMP

[18] = Effect on Spi1 gene expression in 5XFAD mouse cortex at 1200 ppm administered as rodent chow starting from 1.5 months and measured after 7 months by RNA-Seq analysis (reference value: 1.689 to 2.928 RPKM); format: functional; details: route po, time 5.5 months, 4015 h
Mus musculus [19] = assay: Antialzheimer activity in 5XFAD mouse assessed as number of Iba positive cells per FOV in retro spinal cortex at 1200 ppm administered as rodent chow starting from 1.5 months and measured after 4 months (reference value: 210 to 529); format: functional; details: route po, time 2.5 months, 1825 h
Mus musculus [20] = assay: Antialzheimer activity in 5XFAD mouse assessed as average plaque volume in retro spinal cortex at 1200 ppm administered as rodent chow starting from 1.5 months and measured after 7 months by Thio-S staining based confocal microscopic analysis (reference value: 1174.18 to 2460.96 microm3); format: functional; details: route po, time 5.5 months, 4015 h
Mus musculus [21] = assay: Antialzheimer activity in 5XFAD mouse assessed as microglial elimination in cortex at 1200 ppm administered as rodent chow for 10 weeks by Thio-S staining based confocal microscopic analysis relative to control; format: functional; details: route po
Outline: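 1.5-month-old 5xFAD mice fed 1200 ppm PLX5622 chow for 10 weeks; free-floating sections stained with Thio-S and immunolabeled for IBA1 (5% normal serum/0.2% Triton X-100 block, 60 min); confocal imaging of cortex and thalamus to assess remaining microglia.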

Mus musculus [22] = assay: Antialzheimer activity in 5XFAD mouse assessed as amyloidbeta38 level in detergent soluble thalamus fraction measured per microgram protein at 1200 ppm administered as rodent chow starting from 1.5 months and measured after 7 months by ELISA (reference value: 0 to 0.010 pg); format: functional; details: route po, time 5.5 months, 4015 h; outline: as §1
Mus musculus [23] = assay: Antialzheimer activity in 5XFAD mouse assessed as iron reactivity by measuring hemosiderin intensity of prussian blue staining in thalamus at 1200 ppm administered as rodent chow starting from 1.5 months and measured after 7 months by confocal microscopic analysis (reference value: 0.39 to 3.131 a.u.); format: functional; details: route po, time 5.5 months, 4015 h
Outline: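 Wild-type or 5xFAD mice fed PLX5622 (1200 ppm) in AIN-76A chow from 1.5 months of age, examined in 4- and 7-month-old cohorts. Brain sections stained with a Prussian blue kit per kit instructions to detect iron deposits (microbleeds).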

Angiopoietin-1 receptor = Angiopoietin-1 receptor (Homo sapiens, UniProt Q02763); assay: Inhibition of TEK (unknown origin)
Angiopoietin-1 receptor, sequence (Q02763 whole entry): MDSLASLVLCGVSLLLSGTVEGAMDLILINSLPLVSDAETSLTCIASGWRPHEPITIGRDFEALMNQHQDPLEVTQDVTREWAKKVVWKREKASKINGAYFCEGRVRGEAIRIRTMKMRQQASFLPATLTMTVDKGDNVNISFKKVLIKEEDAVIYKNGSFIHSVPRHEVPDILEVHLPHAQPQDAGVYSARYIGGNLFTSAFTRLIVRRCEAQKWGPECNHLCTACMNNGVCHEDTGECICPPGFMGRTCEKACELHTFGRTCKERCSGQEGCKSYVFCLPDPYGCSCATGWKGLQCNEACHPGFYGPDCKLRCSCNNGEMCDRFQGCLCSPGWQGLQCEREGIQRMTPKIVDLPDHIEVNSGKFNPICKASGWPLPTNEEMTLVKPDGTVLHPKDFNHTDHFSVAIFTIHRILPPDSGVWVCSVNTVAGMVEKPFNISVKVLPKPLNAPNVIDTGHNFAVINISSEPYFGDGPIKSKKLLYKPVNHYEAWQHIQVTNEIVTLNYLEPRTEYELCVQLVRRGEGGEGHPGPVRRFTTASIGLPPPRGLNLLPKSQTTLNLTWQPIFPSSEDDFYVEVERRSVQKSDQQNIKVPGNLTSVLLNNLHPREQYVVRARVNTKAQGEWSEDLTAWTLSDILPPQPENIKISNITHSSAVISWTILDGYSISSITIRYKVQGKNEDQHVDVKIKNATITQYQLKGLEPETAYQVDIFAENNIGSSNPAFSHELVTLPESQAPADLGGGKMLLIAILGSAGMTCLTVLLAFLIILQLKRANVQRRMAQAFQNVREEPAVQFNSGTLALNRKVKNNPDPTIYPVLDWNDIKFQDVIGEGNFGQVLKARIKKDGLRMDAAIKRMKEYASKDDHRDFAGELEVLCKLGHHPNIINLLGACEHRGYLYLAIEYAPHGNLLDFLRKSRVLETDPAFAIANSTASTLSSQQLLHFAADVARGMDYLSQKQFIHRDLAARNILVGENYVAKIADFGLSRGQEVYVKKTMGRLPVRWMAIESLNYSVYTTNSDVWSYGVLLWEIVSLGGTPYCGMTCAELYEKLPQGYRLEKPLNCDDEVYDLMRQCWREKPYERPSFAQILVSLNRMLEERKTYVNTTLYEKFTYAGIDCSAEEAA

Mus musculus [24] = assay: Antialzheimer activity in 5XFAD mouse assessed as amyloidbeta42 level in detergent soluble cortex fraction measured per microgram protein at 1200 ppm administered as rodent chow starting from 1.5 months and measured after 4 months by ELISA (reference value: 0 to 0.063 pg); format: functional; details: route po, time 2.5 months, 1825 h; outline: as §1
[25] = Volume of distribution at steady state in dog at 1.00 mg/kg, iv administered as single dose; format: ADME, organism-based, Canis lupus familiaris; details: in vivo, read-out: Vdss
[26] = target: Rho-associated protein kinase 2 (Homo sapiens, UniProt O75116); assay: Inhibition of ROCK2 (unknown origin)
Rho-associated protein kinase 2, sequence (O75116 whole entry): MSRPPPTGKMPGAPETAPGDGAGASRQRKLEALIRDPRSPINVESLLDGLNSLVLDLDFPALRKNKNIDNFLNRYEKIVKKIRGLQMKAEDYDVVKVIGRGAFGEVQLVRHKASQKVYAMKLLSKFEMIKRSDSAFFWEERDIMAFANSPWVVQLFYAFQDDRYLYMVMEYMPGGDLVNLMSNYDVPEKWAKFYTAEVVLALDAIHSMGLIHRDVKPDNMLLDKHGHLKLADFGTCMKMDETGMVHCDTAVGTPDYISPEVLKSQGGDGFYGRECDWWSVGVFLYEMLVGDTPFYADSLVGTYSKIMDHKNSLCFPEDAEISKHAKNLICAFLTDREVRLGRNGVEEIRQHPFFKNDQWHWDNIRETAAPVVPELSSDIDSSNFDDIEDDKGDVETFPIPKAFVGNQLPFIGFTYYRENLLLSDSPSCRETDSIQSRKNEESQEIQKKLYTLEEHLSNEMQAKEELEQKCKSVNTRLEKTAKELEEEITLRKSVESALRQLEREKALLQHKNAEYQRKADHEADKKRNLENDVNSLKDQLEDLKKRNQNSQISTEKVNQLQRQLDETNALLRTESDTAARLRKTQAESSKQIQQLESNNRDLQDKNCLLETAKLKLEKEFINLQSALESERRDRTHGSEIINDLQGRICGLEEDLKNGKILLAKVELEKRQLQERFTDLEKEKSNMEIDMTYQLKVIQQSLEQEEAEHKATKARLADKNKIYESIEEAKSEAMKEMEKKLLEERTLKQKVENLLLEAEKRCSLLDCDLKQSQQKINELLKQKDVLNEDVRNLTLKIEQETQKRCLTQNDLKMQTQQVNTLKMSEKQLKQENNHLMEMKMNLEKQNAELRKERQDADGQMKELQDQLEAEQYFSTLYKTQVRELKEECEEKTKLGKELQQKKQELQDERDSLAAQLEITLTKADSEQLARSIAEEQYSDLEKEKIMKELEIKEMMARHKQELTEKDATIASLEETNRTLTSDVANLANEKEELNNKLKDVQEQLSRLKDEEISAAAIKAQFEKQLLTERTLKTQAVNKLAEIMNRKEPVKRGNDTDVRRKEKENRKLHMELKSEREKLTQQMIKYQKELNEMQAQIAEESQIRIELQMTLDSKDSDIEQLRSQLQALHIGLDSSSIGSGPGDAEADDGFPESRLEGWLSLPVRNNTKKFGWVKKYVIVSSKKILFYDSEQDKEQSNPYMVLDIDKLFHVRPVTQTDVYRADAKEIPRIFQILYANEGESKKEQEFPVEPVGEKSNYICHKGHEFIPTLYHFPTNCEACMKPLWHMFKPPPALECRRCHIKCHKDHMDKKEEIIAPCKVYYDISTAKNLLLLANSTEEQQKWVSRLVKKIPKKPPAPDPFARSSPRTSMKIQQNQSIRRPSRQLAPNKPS

FC(F)(F)c1ccc(CNc2ccc(Cc3c[nH]c4ncc(Cl)cc34)cn2)cn1 [PEXIDARTINIB]
concentration at 2555 h [1]: 139 µM

COc1ncc(F)cc1CNc1ccc(Cc2c[nH]c3ncc(C)cc23)c(F)n1 [PLX-5622]
IC50 [2]: > 1000 nM | Activity (Mus musculus [3]): 18.9% | Activity (Mus musculus [4]): Active | Vd [5]: 0.34 L/kg | Activity [6]: 9.067 m | Activity (Mus musculus [7]): 7 | AUC(0-inf) [8]: 2630 ng·h/mL | Activity (Mus musculus [9]): 14098.06 pg | IC50 [10]: > 1000 nM | Activity (Mus musculus [11]): 89.514 pg | Cmax [12]: 26300 ng/mL | Activity (Mus musculus [13]): 2 | Time (Mus musculus [14]): 0 s | Activity (Mus musculus [15]): 0 pg | IC50 [16]: > 1000 nM | IC50 [17]: > 1000 nM | Activity [18]: 0.13 RPKM | Activity (Mus musculus [19]): 0 | Activity (Mus musculus [20]): 622.98 um3 | Activity (Mus musculus [21]): >99% | Activity (Mus musculus [22]): 0 pg | Flu intensity (Mus musculus [23]): 0.1 a.u. | IC50 (Angiopoietin-1 receptor): > 1000 nM | Activity (Mus musculus [24]): 0.006 pg | Vd [25]: 2.3 L/kg | IC50 [26]: > 1000 nM
